The results in this text go back to PubChem BioAssay AID1885 (Broad Institute, 2009).

Molecules are shown by their SMILES. Among all 300,000 compounds or so, about 4,400 (1.5%) were called active. Shown is part of a subset that was picked to be rich in actives. Values without a mark were called inactive.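 Rule for the calls: active = mean inhibition across valid replicates above about 55% (limit read from the data); inconclusive = mean below that limit but half or more replicates reach it; inactive = mean below it, under half of replicates reach it.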

The experiment is described as follows: Trypanosoma cruzi replication blockers in host cells – luminescence, NIH3T3 host cells, primary screen (AID 1885).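 Note: signal also drops with host cell toxicity which is not excluded here; 0% = plate median of DMSO wells and 100% = zero luminescence signal; higher percent means less beta-gal luminescence so fewer parasites.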 The note with it: T. cruzi beta-gal in NIH3T3, luminescence, 90 h; active compounds read high; concentration not given here. In short, it runs like this:
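System: NIH/3T3 fibroblasts plus reporter T. cruzi. Medium: DMEM plus 2% FBS. Probe or stimulus: 5000 reporter trypomastigotes per well. Compound: single 50 nL compound addition per well in DMSO. Incubation: co-culture of at least 90 h after 3 h attachment. Detection: GalScreen β-gal luminescence, detergent lysis, 60 min. Evaluation: parasite load inhibition, %.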
`COc1cc(N)c(Cl)cc1C(=O)OCC(=O)c1ccc2c(c1)NC(=O)CO2`: the inhibition was -2.39%.
`O=C(CCC(=O)c1cccs1)Nc1nc2ccccc2s1`: the inhibition is -3.43%.
In the case of `Cn1c(CCN2CCCC2)nc2cc(NS(=O)(=O)c3ccccc3)ccc21` it was 9.31%; in that of `c1ccc(C2=Nc3cccc4cccc(c34)N2)cc1`, 7.49%.
With `Cc1ccc(NC(=O)/C(=C/c2ccc([N+](=O)[O-])cc2)NC(=O)c2ccccc2)cc1`, the inhibition is 1.7%.
To `O=C(COC(=O)c1c2c(nc3ccccc13)/C(=C\c1cccs1)CCC2)Nc1ccccc1Cl` belongs 54.9% (active).
As to `CCN(CC)P(=O)(Nc1ccc(SC(F)F)cc1)c1ccc(N(C)C)cc1NC(=O)c1ccco1` (centres undefined), the inhibition was 68.4% (active).
In the case of `CC(=O)c1sc(NC(=O)CCCOc2ccccc2C)nc1C` it was -0.939%.
Consider `O=C(Nc1ccc2ccccc2c1)Nc1ccc2snnc2c1`, for which the inhibition was 57.6% (active).
As to `COc1cccc(COC(=O)C2CCN(S(=O)(=O)c3ccc(Cl)cc3)CC2)c1OC`, the inhibition was -3.47%.
Regarding `O=C(CCCN1C(=O)/C(=C\c2ccco2)SC1=S)Nc1cccc2ccccc12`, the inhibition is -4.25%.
On to `O=c1[nH]c(CN2CCOCC2)nc2cc(Cl)ccc12`, for which the inhibition is -13.1%.
Turning to `COc1cccc(N(CC(=O)NC2CCCCCC2)S(=O)(=O)c2ccccc2)c1`, the inhibition is 21.4%.
As to `O=C(CNC(=O)c1cccnc1)N/N=C/c1cccnc1`, the inhibition is -1.7%.
To `CCCCCCCNC(=O)C1(CC2CC(c3cccc(Br)c3)=NO2)CCN(C(=O)c2cc(OCC)c(OCC)c(OCC)c2)CC1` (centres undefined) belongs 28.4%; to `CC(C)c1cc(C(N)=O)c(NC(=O)c2cccc(COc3ccc(Br)cc3)c2)s1`, 60.2% (active).
On to `Cc1cc(C)nc(N/N=C/c2ccc([N+](=O)[O-])o2)n1`, for which the inhibition was 26.9%.
For `O=C(NCCCN1CCOCC1)c1ccc(N2CCCC2)c([N+](=O)[O-])c1`, the inhibition is 8.18%.
To `CCCc1nc(NCc2ccc3c(c2)OCO3)c2nnn(Cc3ccccc3Cl)c2n1` belongs 11.9%; to `COc1c(C)c2c(c(O)c1C/C=C(\C)CCC(=O)O)C(=O)OC2`, 62.2% (active).
In the case of `CN1CCN(c2ccc(NC(=O)c3ccccc3)cc2)CC1` it was -2.93%; in that of `COc1ccc(C(CNC(=O)c2ccc(NS(=O)(=O)c3ccc(F)c(C)c3)cc2)N(C)C)cc1` (centres undefined), 3.47%; in that of `CC1CCN(C(=S)c2cccc([N+](=O)[O-])c2)CC1`, 1.31%.
As for `COC(=O)c1cc(NC(=O)c2nn(C)c(=O)c3ccccc23)cc(C(=O)OC)c1`, the inhibition is -14.3%.
